Source: PubChem (several laboratories)
The list is not random: actives were taken first. Their share in the collection is about 4%.
GPR7 antagonist – human neuropeptides B/W receptor 1 antagonism; P48145; inhibition, % at 4.4 µM; hit rate 1.1% among 290,000; GPR7-expressing cells, fluorescence antagonist assay; in the data active = inhibition above about 16%, passing the limit was not always enough;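 also: cells stimulated with the agonist NPW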
Target sequence (P48145 whole entry, looked up): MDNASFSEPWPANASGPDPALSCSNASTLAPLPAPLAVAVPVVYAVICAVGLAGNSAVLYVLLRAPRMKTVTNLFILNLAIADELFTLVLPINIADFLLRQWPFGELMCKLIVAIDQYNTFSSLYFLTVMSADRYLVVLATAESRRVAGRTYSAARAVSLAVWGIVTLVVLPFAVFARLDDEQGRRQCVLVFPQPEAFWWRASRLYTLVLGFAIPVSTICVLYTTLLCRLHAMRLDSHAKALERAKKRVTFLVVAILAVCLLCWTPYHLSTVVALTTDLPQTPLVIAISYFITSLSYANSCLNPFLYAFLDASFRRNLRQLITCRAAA
TAAR1 antagonist – human TAAR1 antagonism | CHO RD-HGA16 TAAR1, Fluo-8 calcium fluorescence, antagonist | inhibition, % at 3 µM | hit rate 1.5% among 360,000 | AID 624466;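 active = inhibition above a per-plate cutoff, the mean inhibition of test compounds on that plate plus 3 SD, cut at about 49% in these data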
Target sequence (Q96RJ0 whole entry, looked up): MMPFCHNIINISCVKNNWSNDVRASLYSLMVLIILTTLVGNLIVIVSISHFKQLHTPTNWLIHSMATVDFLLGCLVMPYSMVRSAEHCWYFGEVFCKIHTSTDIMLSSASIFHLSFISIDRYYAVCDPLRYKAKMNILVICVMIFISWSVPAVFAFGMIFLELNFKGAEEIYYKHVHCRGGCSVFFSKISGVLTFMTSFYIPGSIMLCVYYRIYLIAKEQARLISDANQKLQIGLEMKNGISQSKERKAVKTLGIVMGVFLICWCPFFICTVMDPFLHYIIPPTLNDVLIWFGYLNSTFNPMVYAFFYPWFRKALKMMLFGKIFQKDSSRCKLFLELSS
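Test system: CHO RD-HGA16 cells bearing hTAAR1 | Reagent: β-PEA, EC80 | Compound dosing: 3 µM, single point | Schedule: Dye loading 75 min at 37 °C, then 30 min room temperature | Signal: Calcium fluorescence with Fluo-8 | Evaluation: Percent inhibition of PEA-evoked calcium signal, max/basal emission ratio | Control set: DMSO-only wells and EC80 β-PEA-stimulated wells | Repeats: Singlicate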
DAGLB inhibitor – diacylglycerol lipase beta (human) inhibition | Q8NCG7 | HEK293T DAGLB membrane lysate, EnzChek fluorogenic substrate | inhibition, % at 5.17 µM | hit rate 0.059% among 340,000 | AID 504411; in the data active = inhibition above about 34%
TAAR1 agonist – agonists of human TAAR1; activation, % at 3 µM; CHO RD-HGA16 TAAR1, Fluo-8 calcium fluorescence; vehicle wells 0%, saturating PEA agonist 100%; Q96RJ0; hit rate 0.99% among 360,000;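 active = activation above the mean activation of all test compounds in the run plus 3 SD, cut at about 38% in these data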
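Test system: RD-HGA16 (CHO) cells co-expressing Gα16 and hTAAR1 | Doses: Single dose, 3 µM | Schedule: 17-24 h seeding, 75 min 37 °C dye, 30 min RT | Evaluation: % activation from peak over basal fluorescence ratio, DMSO-to-PEA scaled | Technique: Kinetic Fluo-8 calcium fluorescence | Benchmarks: Low control DMSO, high control PEA (EC100)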
MPTP inh – permeability transition pore inhibition. inhibition, % at 10 µM. isolated mouse mitochondria, Ca2+ swelling absorbance, 30 min. hit rate 1.4% among 360,000;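 active = inhibition of 50% or more, scaled per plate between neutral and stimulator controls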
GPR7 antag cf – human GPR7 antagonism, confirmation assay; shares compounds with GPR7 antagonist; GPR7-expressing cells, calcium fluorescence antagonist mode; inhibition, % at 4.4 µM; hit rate 52% among 2,400; in the data active = inhibition above about 24%;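 also: stimulated with the GPR7 agonist NPW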
MCHR1 antagonist – MCHR1 (human) antagonism in GPR7 counter-screen; shares compounds with GPR7 antagonist; MCHR1-expressing cells, fluorescence antagonist assay; inhibition, % at 4.4 µM; hit rate 62% among 2,400; AID 2148; in the data active = inhibition above about 22%
Each line names hits and unclear results; the compound was inactive in the other large screens (follow-up assays come after a bar, where shown).

CC1CN(C(=O)Nc2cccc(C(F)(F)F)c2)CC(C)O1 (stereo unspecified)	GPR7 antagonist 27.1 | GPR7 antag cf 23.8 | MCHR1 antagonist 35.9
Cc1ccc(NCC(=O)N/N=C/c2ccc(OC(=O)c3ccco3)cc2)cc1	GPR7 antagonist 31 | GPR7 antag cf 31 | MCHR1 antagonist inactive
CNC(=S)N1N=C(c2ccc(Br)cc2)CC1c1ccc(N(C)C)cc1 (stereo unspecified)	none
Cc1ccc(C(=O)N(CCc2ccccc2)Cc2ccccc2)cc1S(=O)(=O)N1CCOCC1	none (no result: GPR7 antagonist)
CSc1nnc(N2C(=O)C(O)=C(C(=O)c3ccco3)C2c2ccccc2)s1 (stereo unspecified)	none
CCCCn1c(N)c(N(CC(C)C)C(=O)c2cccc(S(=O)(=O)N3CCCCCC3)c2)c(=O)[nH]c1=O	GPR7 antagonist 28 | GPR7 antag cf inactive | MCHR1 antagonist inactive
O=C(NCCc1ccc(Cl)cc1)C(=O)c1c[nH]c2ccccc12	none
Cc1ccc(-c2csc(C(O)c3cccc(Cl)c3)n2)cc1C (stereo unspecified)	none (no result: GPR7 antagonist, DAGLB inhibitor)
O=C(O)c1c(Cl)cccc1Nc1ccccc1	none (no result: GPR7 antagonist, DAGLB inhibitor)
CCOc1ccc(CCNC(=O)CCc2nnc3ccc(N4CCOCC4)nn23)cc1OCC	GPR7 antagonist 30.0 | GPR7 antag cf inactive | MCHR1 antagonist inactive
Cc1nc2ccc([N+](=O)[O-])cc2c(=O)n1Cc1cccc(F)c1	none
O=C(C[C@H]1C(=O)N(c2ccccc2)C[C@@H]1Cc1ccccc1)Nc1ccccc1	none (no result: GPR7 antagonist)
O=[N+]([O-])c1ccc(O)c(Nc2ncnc3ccccc23)c1	none
COC(=O)c1ccc(OCC2c3cc(OC)c(OC)cc3CCN2C(=O)C2CC2)cc1 (stereo unspecified)	GPR7 antagonist 27 | GPR7 antag cf 43 | MCHR1 antagonist 29
C[C@@H]1CN([C@@H](C)CO)C(=O)CCCn2nncc2CO[C@@H]1CN(C)C(=O)CCC(F)(F)F	none (no result: GPR7 antagonist)
Cc1ccc2c(c1)N(C(=O)CCC(=O)N1CCN(c3ccccn3)CC1)CC(C)O2 (stereo unspecified)	GPR7 antagonist 30.8 | GPR7 antag cf inactive | MCHR1 antagonist inactive
S=C(NCCN(C1CCCCC1)C1CCCC1)Nc1cccc(Cl)c1	GPR7 antagonist 55 | GPR7 antag cf 60 | MCHR1 antagonist 69
COc1cc(C)ccc1Oc1ncnc(N)c1[N+](=O)[O-]	GPR7 antagonist 51.0 | GPR7 antag cf inactive | MCHR1 antagonist inactive
CCCCN(CC(=O)Nc1c(C)cccc1CC)C(=O)SCC	GPR7 antagonist 35.6 (no result: TAAR1 antagonist, TAAR1 agonist) | GPR7 antag cf 38.9 | MCHR1 antagonist 29.6
COC(=O)[C@@]12C[C@@H](CC(=O)NCc3ccc(C)o3)C(=O)N(Cc3ccc4c(c3)OCO4)C1=CCC(C)(C)C2	none (no result: GPR7 antagonist, DAGLB inhibitor)
O=C(COc1ccc(Br)cc1CNC1CCCCC1)NCCc1ccccc1	GPR7 antagonist 21.0 | GPR7 antag cf 48.0 | MCHR1 antagonist 30.8
CC(SC(=S)N1CCOCC1)C(=O)O (stereo unspecified)	none
CNC(=S)N1N=C(c2ccc(OC)cc2)CC1c1ccc(N(C)C)cc1 (stereo unspecified)	GPR7 antagonist 22 | GPR7 antag cf inactive | MCHR1 antagonist 33
COc1ccc(-c2cc(=O)c3ccccc3s2)cc1	GPR7 antagonist 35 | GPR7 antag cf inactive | MCHR1 antagonist 27
CSc1nnc(N2C(=O)C(O)=C(C(=O)c3ccco3)C2c2ccccc2F)s1 (stereo unspecified)	GPR7 antagonist 23.2 | GPR7 antag cf inactive | MCHR1 antagonist inactive
COc1ccc2[nH]c3c4c(ccc3c2c1)C(=O)C=CC4=O	GPR7 antagonist 22.6, TAAR1 antagonist 76.7, TAAR1 agonist 43.7 | GPR7 antag cf 62.3 | MCHR1 antagonist 80.0
COc1cccc(C2CC(c3ccc(Cl)cc3Cl)n3nc(N)nc3N2)c1 (stereo unspecified)	GPR7 antagonist 26.9 | GPR7 antag cf inactive | MCHR1 antagonist inactive
COc1ccc(Cl)cc1CN1CCN(c2nc(C)cc(C)c2C#N)CC1	none
CC(C)C(c1nnnn1Cc1cccs1)N1CCN(C2CCCC2)CC1 (stereo unspecified)	GPR7 antagonist 33.6 | GPR7 antag cf inactive | MCHR1 antagonist inactive
O=C(O)C1C2CCC(C2)C1C(=O)Nc1cc(F)ccc1F (stereo unspecified)	none
O=C1Nc2c(Cl)cc(Cl)cc2C1=O	none (no result: GPR7 antagonist)
Cc1cc(OCC(=O)OCC(=O)N(Cc2ccccc2)C(C)(C)C)ccc1Cl	none (no result: GPR7 antagonist)
COc1ccc2[nH]c3c(=O)n(CCCC(=O)NC4CCCCC4C)c(=S)[nH]c3c2c1 (stereo unspecified)	GPR7 antagonist 22 | GPR7 antag cf inactive | MCHR1 antagonist inactive
O=[N+]([O-])c1cccc(-c2nc3ccccc3s/c2=N/O)c1	none | GPR7 antag cf 45 | MCHR1 antagonist 40
CCC(NC(=O)Nc1nccs1)(C(F)(F)F)C(F)(F)F	none
CCCN(CC(=O)Nc1c(C)cccc1CC)C(=O)SCC	none
C#CCN1CC(COc2ccccc2)Oc2cccc(Oc3ccc(SC)c(C)c3)c2S1(=O)=O (stereo unspecified)	none (no result: GPR7 antagonist, DAGLB inhibitor, MPTP inh)
O=C(CSc1n[nH]c(=O)[nH]c1=O)c1ccc([N+](=O)[O-])cc1	GPR7 antagonist 26 | GPR7 antag cf inactive | MCHR1 antagonist inactive
OC(CNCc1ccc(F)cc1)(c1ccc(F)cc1)c1ccc(F)cc1	GPR7 antagonist 34 | GPR7 antag cf 29 | MCHR1 antagonist 30
CC(C)CNS(=O)(=O)c1ccc(NC(=O)Cn2nc(-c3ccc(F)cc3)ccc2=O)cc1	GPR7 antagonist 33.3 | GPR7 antag cf inactive | MCHR1 antagonist inactive
COc1ccc(OC)c(N=c2ssnc2Cl)c1	none
COc1ccc(-n2c(C)cc(/C=C3\C(=N)N4N=C(CC(=O)N5CCOCC5)SC4=NC3=O)c2C)cc1	GPR7 antagonist 32 | GPR7 antag cf inactive | MCHR1 antagonist inactive
CC(C)NC(=O)c1cc(-c2ccc3c(c2)OCO3)on1	GPR7 antagonist 44 | GPR7 antag cf inactive | MCHR1 antagonist inactive
COC(=O)[C@]12C[C@H](CC(=O)N3CCCC3)C(=O)N(Cc3ccccc3)C1=C[C@H](C(C)(C)C)O[C@@H]2C	none (no result: GPR7 antagonist, DAGLB inhibitor, MPTP inh)
COc1cccc(OCC(=O)Nc2ccncc2)c1	none
CCN=C1NC(CCc2ccccc2)C(C(=O)OC)=C(C)N1Cc1ccc(C(F)(F)F)cc1 (stereo unspecified)	none (no result: GPR7 antagonist, DAGLB inhibitor, MPTP inh)
O=C(NNC(=O)c1ccccc1F)c1ccc(S(=O)(=O)N2CCCCC2)cc1	none (no result: GPR7 antagonist)
COc1ccc(CNCC(O)(c2ccc(Cl)cc2)c2ccc(Cl)cc2)cc1	GPR7 antagonist 31 | GPR7 antag cf 39 | MCHR1 antagonist 56
COC(=O)c1cc(S(=O)(=O)NCC2CCN(C(=O)C(=O)c3cc4ccccc4o3)CC2)cs1	none (no result: GPR7 antagonist, DAGLB inhibitor, MPTP inh)
NC(=O)c1cccc(-c2coc3c(C(=O)NCc4ccccc4)cccc23)c1	none (no result: GPR7 antagonist, DAGLB inhibitor)
CCOc1cc(CNC2CCCC2)cc(Cl)c1OCc1ccc(F)cc1	GPR7 antagonist 25, TAAR1 agonist 40 | GPR7 antag cf 49 | MCHR1 antagonist 54
